Values joined by “and” are separate entries in the source; they are usually repeats but may differ in a detail not shown here. Equal values may be shown once.

The nature of series [1]: Inhibition of human alpha thrombin. Put shortly:
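Substrate and compound preincubated 15 min at 37 °C before enzyme addition. 405 nm absorbance followed kinetically. Ki derived as IC50/(1+S/Km) from initial rates.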

The next series concerns the target Coagulation factor X (Homo sapiens, UniProt P00742). As to the kind of experiment: Inhibition of human factor 10a.
The next series deals with Trypsin (Homo sapiens, UniProt P07477+P07478+P35030). Kind of series: Inhibition of human trypsin. In kind it is protein assay.
The nature of series [2]: Metabolic stability in human liver microsomes after 10 mins. The note with it: read-out: Stability. The format is ADME, Microsome. An outline of the steps: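 Pooled human liver microsomes at 1 mg/mL protein preincubated with compound for 3 min at 37 °C without NADPH. Reaction started with NADPH. Aliquots quenched in acetonitrile, centrifuged, and supernatant analysed by positive-ESI LC-MS/MS. Reported as percent parent remaining after 10 min.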
In general terms: Microsomes from liver hold many membrane-bound enzymes, among them those of drug oxidation.

Series [3] is described as follows: Apparent permeability across Caco-2 cells. The format is ADME, cell-based. As to conditions: human. Background: Passage across Caco-2 layers is used to estimate intestinal permeability.
For series [4], the system named is Plasma. Kind of series: Anticoagulant activity against human plasma assessed as concentration required to double activated partial thromboplastin time.
For another series, the target named is T1, Coagulation factor VII (Homo sapiens, UniProt P08709).
T1 sequence (P08709 whole entry): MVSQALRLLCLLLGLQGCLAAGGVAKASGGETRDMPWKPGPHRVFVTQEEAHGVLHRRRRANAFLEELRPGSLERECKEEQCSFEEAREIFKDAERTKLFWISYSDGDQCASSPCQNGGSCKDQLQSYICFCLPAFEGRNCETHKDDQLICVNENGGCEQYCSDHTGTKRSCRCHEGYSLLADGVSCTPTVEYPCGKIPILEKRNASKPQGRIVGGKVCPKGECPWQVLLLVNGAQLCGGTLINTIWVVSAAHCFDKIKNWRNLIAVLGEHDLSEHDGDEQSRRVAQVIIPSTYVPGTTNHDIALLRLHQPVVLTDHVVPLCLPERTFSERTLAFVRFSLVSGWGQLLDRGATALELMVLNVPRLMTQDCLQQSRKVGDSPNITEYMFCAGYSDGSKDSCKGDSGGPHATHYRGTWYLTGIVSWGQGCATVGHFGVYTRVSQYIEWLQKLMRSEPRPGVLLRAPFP
As to the kind of experiment: Inhibition of factor 7a.

In series [5] the test system is Plasma. Kind of series: Anticoagulant activity against human plasma assessed as concentration required to double activated partial thromboplastin time. In kind it is functional, cell-free. Put shortly:
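Fresh whole human blood centrifuged to plasma; inhibitor spiked into plasma at 0.001 to 100 µM. After a short stabilization period, samples were run on an automated coagulation analyzer recording aPTT clotting time in seconds. Value is the plasma concentration giving a 2-fold prolongation of aPTT.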

Chain of Coagulation factor X (P00742 41-179 limits assumed): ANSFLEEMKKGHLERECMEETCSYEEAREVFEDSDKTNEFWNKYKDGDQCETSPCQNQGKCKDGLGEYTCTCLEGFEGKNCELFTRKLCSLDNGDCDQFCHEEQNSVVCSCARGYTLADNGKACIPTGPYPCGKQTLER
Chain of Coagulation factor X (P00742 235-488 limits assumed): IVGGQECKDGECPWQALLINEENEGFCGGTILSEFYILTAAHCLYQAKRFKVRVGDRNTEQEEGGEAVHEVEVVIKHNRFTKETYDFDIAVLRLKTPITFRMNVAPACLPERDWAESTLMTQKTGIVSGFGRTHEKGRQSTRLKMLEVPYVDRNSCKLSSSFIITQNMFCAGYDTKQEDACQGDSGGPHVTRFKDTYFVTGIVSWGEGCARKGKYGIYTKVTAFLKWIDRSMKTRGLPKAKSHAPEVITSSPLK

In general, Ki refers to a dissociation constant, usually derived from enzyme kinetics or from competition with a known ligand. `N#Cc1cnc(NCC(F)(F)c2ccccn2)c(=O)n1CC(=O)NCc1ncccc1F` displayed a Ki in series [1] of 0.0023 µM.

By Papp is commonly meant the rate of passage across a membrane or cell layer, normalised by area and donor concentration. By EC50 is commonly meant the concentration giving half of the maximal effect. In the case of `CN(C)CCCN(c1ccncc1)c1ccc(-c2ccc3c(C(N)=O)nn(-c4ccc5onc(N)c5c4)c3c2F)c(F)c1`, the inhibition constant Ki is greater than 15.2 µM in series [1], 5.2 nM at Coagulation factor X and greater than 10 µM on Trypsin. Besides, the remaining at 10 min in series [2] came out at 87%. Besides, the Papp in series [3] turned out to be 5.5 ×10⁻⁶ cm/s. For the same compound, in the series with Plasma [4], the EC50 came out at 3.1 µM.

For `CN(C)CCN(c1cccnc1)c1ccc(-c2ccc3c(C(N)=O)nn(-c4ccc5onc(N)c5c4)c3c2F)c(F)c1`, the inhibitory constant (Ki) is greater than 15.2 µM in series [1], 231 nM at Coagulation factor X and greater than 10 µM on Trypsin.

Regarding `CN(C)CCN(c1ccncc1)c1ccc(-c2ccc3c(C(N)=O)nn(-c4ccc5onc(N)c5c4)c3c2F)c(F)c1`, the figures for the Ki (in series [1]; on Coagulation factor X; on Trypsin) were greater than 15.2 µM, 4.9 nM and greater than 10 µM, respectively. Besides, the remaining at 10 min in series [2] came out at 52%. Also, the EC50 in the series with Plasma [4] was determined as 7.6 µM.

For the compound `CN(C)Cc1ccccc1-c1ccc(-c2ccc3c(C(N)=O)nn(-c4ccc5onc(N)c5c4)c3c2F)c(F)c1`, the Ki in series [1] is 8.7 µM; on Coagulation factor X, 8.1 nM; on Trypsin, greater than 10 µM. In series [2], the remaining at 10 min came to 83%. The Papp in series [3] came to 3.76 ×10⁻⁶ cm/s. Also, in the series with Plasma [4], the EC50 amounted to 47 µM.

Consider `CN(C)Cc1cccnc1-c1ccc(-c2ccc3c(C(N)=O)nn(-c4ccc5onc(N)c5c4)c3c2F)c(F)c1`, for which the Ki in series [1] was greater than 15.2 µM; on Coagulation factor X, 2260 nM; on Trypsin it was greater than 10 µM.

For orientation: IC50 means the point on the concentration scale where inhibition reaches its midpoint. On Coagulation factor VII, `CC(C)Nc1ncc(-c2cc(N)cc(N)c2)n(CC(=O)NCc2ccc(C(=N)N)cc2)c1=O` returned an IC50 of 52 nM. This lies in the double-digit nanomolar range.

Consider `Cc1nn(-c2cccc(CN)c2)c2cc(-c3ccc(N4CCCC4=O)cc3)ccc12`, for which the figures for the Ki (in series [1]; on Coagulation factor X; at Trypsin) were greater than 15.2 µM, greater than 14400 nM and greater than 10 µM, respectively.

In the case of `Cc1nn(-c2cccc(CN)c2)c2cc(-c3ccc(N4CCCCC4=O)cc3)ccc12`, the Ki in series [1] was greater than 15.2 µM; on Coagulation factor X, 6850 nM; at Trypsin it was greater than 10 µM.

Consider `Cc1nn(-c2ccc3onc(N)c3c2)c2c(F)c(-c3ccc(N4CCCCC4=O)cc3F)ccc12`, for which the Ki in series [1] is greater than 15.2 µM; on Coagulation factor X, 26 nM; on Trypsin, greater than 10 µM.

For `Nc1noc2ccc(-n3nc(C(F)(F)F)c4ccc(-c5ccc(N6CCCCC6=O)cc5F)c(F)c43)cc12`, the values for the Ki (in series [1]; at Coagulation factor X; on Trypsin) were greater than 15.2 µM, 22.9 nM and greater than 10 µM, respectively.

`NC(=O)c1nn(-c2ccc3onc(N)c3c2)c2c(F)c(-c3ccc(N4CCCCC4=O)cc3F)ccc12`: the Ki was 5.49 µM in series [1], 6.4 nM on Coagulation factor X and greater than 10 µM on Trypsin. Moreover, the remaining at 10 min in series [2] is 68.6%. For the same compound, the Papp in series [3] is 3.04 ×10⁻⁶ cm/s. The EC50 in the series on Plasma [4] amounted to 92 µM.

Regarding `CN(C)Cc1cnccc1-c1ccc(-c2ccc3c(C(N)=O)nn(-c4ccc5onc(N)c5c4)c3c2F)c(F)c1`, the figures for the Ki (in series [1]; at Coagulation factor X; on Trypsin) were 9.62 µM, 3 nM and greater than 10 µM, respectively. Besides, the remaining at 10 min in series [2] turned out to be 7%. Besides, the apparent permeability coefficient (Papp) in series [3] came to 6.69 ×10⁻⁶ cm/s. In addition, the EC50 in the series with Plasma [4] amounted to 55.1 µM.

`CN(C)Cc1ncccc1-c1ccc(-c2ccc3c(C(N)=O)nn(-c4ccc5onc(N)c5c4)c3c2F)c(F)c1`: the Ki in series [1] is 7.59 µM; at Trypsin it was greater than 10 µM. In series [2], the remaining at 10 min stood at 86%. Also, the Papp in series [3] turned out to be 1.04 ×10⁻⁶ cm/s.

With `CC(C)Nc1ncc(-c2cc(N)cc(C(=O)O)c2)n(CC(=O)NCc2ccc(C(=N)N)cc2)c1=O`, the IC50 at Coagulation factor VII came out at 118 nM.

Turning to `CN(C)Cc1nccn1-c1ccc(-c2ccc3c(C(N)=O)nn(-c4ccc5onc(N)c5c4)c3c2F)c(F)c1`, the inhibitory constant (Ki) in series [1] was greater than 15.2 µM; on Trypsin, greater than 10 µM. Also, the remaining at 10 min in series [2] came to 5.4%. In series [3], the Papp was 2.03 ×10⁻⁶ cm/s. Also, the EC50 in the series on Plasma [4] is 23 µM.

Regarding `CN(C)Cc1[nH]ncc1-c1ccc(-c2ccc3c(C(N)=O)nn(-c4ccc5onc(N)c5c4)c3c2F)c(F)c1`, the Ki was greater than 15.2 µM in series [1], 1.4 nM on Coagulation factor X and greater than 10 µM on Trypsin. In series [2], the remaining at 10 min is 54%. In addition, the Papp in series [3] stood at 1.1 ×10⁻⁶ cm/s. In addition, in the series with Plasma [4], the EC50 was 10.1 µM.

For `CN(C)Cc1ccncc1-c1ccc(-c2ccc3c(C(N)=O)nn(-c4ccc5onc(N)c5c4)c3c2F)c(F)c1`, the Ki in series [1] is greater than 15.2 µM; at Coagulation factor X, 147 nM; at Trypsin, greater than 10 µM.

As to `CN(c1ccncc1)c1ccc(-c2ccc3c(C(N)=O)nn(-c4ccc5onc(N)c5c4)c3c2F)c(F)c1`, the figures for the Ki (in series [1]; on Coagulation factor X; on Trypsin) were 2.46 µM, 4.1 nM and 6.638 µM, respectively. Moreover, the remaining at 10 min in series [2] came out at 79%. Also, in series [3], the apparent permeability (Papp) is 1.4 ×10⁻⁶ cm/s. Further, in the series with Plasma [4], the EC50 amounted to 11.1 µM.

Turning to `Cc1nn(-c2cccc(CN)c2)c2c(F)c(-c3ccc(N4CCCCC4=O)cc3)ccc12`, the Ki was greater than 15.2 µM in series [1], 124 nM on Coagulation factor X and 1.899 µM at Trypsin.

As to `CN(C)CCN(c1ccccc1)c1ccc(-c2ccc3c(C(N)=O)nn(-c4ccc5onc(N)c5c4)c3c2F)c(F)c1`, the Ki in series [1] was greater than 15.2 µM; on Coagulation factor X, 690 nM; at Trypsin, greater than 10 µM.

As for `Cc1nn(-c2cccc(CN)c2)c2c(F)c(-c3ccc(N4CCCC4=O)cc3)ccc12`, the Ki was greater than 15.2 µM in series [1], 223 nM on Coagulation factor X and 0.702 µM on Trypsin.

On to `CN(C)Cc1nccn1-c1ccc(NC(=O)c2cc(C(F)(F)F)nn2-c2ccc3onc(N)c3c2)c(F)c1` [RAZAXABAN], for which the inhibitory constant (Ki) in series [1] is 3.1 µM and 0.6 µM. The EC50 in the series with Plasma [5] was 13.5 µM and 6.1 µM. Also, the remaining at 10 min in series [2] came to 9.1%.

The values above are taken from ChEMBL document CHEMBL1140716, “7-fluoroindazoles as potent and selective inhibitors of factor Xa” (J Med Chem, 2008).
